The values that follow come from ChEMBL document CHEMBL4732243, “Design, synthesis, and structure activity relationship analysis of new betulinic acid derivatives as potent HIV inhibitors” (Eur J Med Chem, 2021).

One data set deals with MT4. The experiment in a line: Cytotoxicity against human MT4 cells assessed as reduction in cell viability incubated for 2 days by CytoTox-Glo cytotoxicity assay. The format is cell-based. The following applies: mt4, 48 h, time 2 day. Summed up:
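Mock-infected MT-4 cells cultured 2 days with a range of compound concentrations. Viability measured by CytoTox-Glo, following the kit protocol, as percent viable cells. CC50 is the concentration giving a 50% reduction in cell viability.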

The subject of data set [1] is Human immunodeficiency virus 1. The data set can be described thus: Potency index, ratio of IC50 for bevirimat to IC50 for test compound for antiviral activity against HIV-1 NL4-3 infected in human MT4 cells assessed as reduction in p24 gag protein incubated for 4 days by ELISA. The format is functional. The following applies: time 4 day. Summed up:
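MT-4 cells infected with HIV-1 NL4-3 at MOI 0.01 and cultured with the test compounds. Bevirimat was run in parallel as the reference control. Supernatant p24 was measured on day 4 post-infection by antigen-capture ELISA. IC50 is the concentration that inhibits NL4-3 replication by 50%. The index is the bevirimat IC50 divided by the test-compound IC50.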
(An ELISA detects its analyte on a solid surface through an enzyme-linked reagent.)

Data set [2] concerns Human immunodeficiency virus 1. The data set can be described thus: Antiviral activity against HIV-1 NL4-3 infected in human MT4 cells assessed as reduction in p24 gag protein incubated for 4 days by ELISA. In kind it is functional, organism-based. The following applies: Human immunodeficiency virus 1, NL4-3, MT4, 96 h. An outline of the steps: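 MT-4 cells infected with HIV-1 NL4-3 at MOI 0.01, serial compound concentrations, in 96-well format. Supernatant p24 antigen measured by capture ELISA on day 4 post-infection. IC50 is the concentration that inhibits NL4-3 replication by 50%. Bevirimat run in parallel as the reference.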

As to `C=C(C)[C@@H]1CC[C@]2(C(=O)N3CCN(C(=O)/C=C/c4ccc(O)c(O)c4)CC3)CC[C@]3(C)[C@H](CC[C@@H]4[C@@]5(C)CC[C@H](OC(=O)CC(C)(C)C(=O)O)C(C)(C)[C@@H]5CC[C@]43C)[C@@H]12`, the CC50 in the data set with MT4 is above 2000 nM. Further, in data set [1], the “Ratio IC50” value came to 2.
In the case of `C=C(C)[C@@H]1CC[C@]2(C(=O)N3CCN(C(=O)/C=C/c4ccc5c(c4)OCO5)CC3)CC[C@]3(C)[C@H](CC[C@@H]4[C@@]5(C)CC[C@H](OC(=O)CC(C)(C)C(=O)O)C(C)(C)[C@@H]5CC[C@]43C)[C@@H]12`, in the data set on MT4, the CC50 was above 2000 nM. Also, the “Ratio IC50” value in data set [1] was 2.
Take `C=C(C)[C@@H]1CC[C@]2(C(=O)N3CCN(C(=O)/C=C/c4ccc(OCOC)c(OC)c4)CC3)CC[C@]3(C)[C@H](CC[C@@H]4[C@@]5(C)CC[C@H](OC(=O)CC(C)(C)C(=O)O)C(C)(C)[C@@H]5CC[C@]43C)[C@@H]12`: the IC50 in data set [2] (read-out: IC50) was 25 nM; in data set [2] (read-out: pIC50 (converted)) it was 25.1 nM. The CC50 in the data set on MT4 is above 2000 nM. Further, the “Ratio IC50” value in data set [1] is recorded as 2.
Consider `C=C(C)[C@@H]1CC[C@]2(C(=O)N3CCN(C(=O)/C=C/c4ccc(O)c(OC)c4)CC3)CC[C@]3(C)[C@H](CC[C@@H]4[C@@]5(C)CC[C@H](OC(=O)CC(C)(C)C(=O)O)C(C)(C)[C@@H]5CC[C@]43C)[C@@H]12`, for which the results for the IC50 in data set [2] (read-out: IC50) and in data set [2] (read-out: pIC50 (converted)) were 18 nM and 18.2 nM, respectively. For the same compound, in the data set on MT4, the CC50 is above 2000 nM. Further, the “Ratio IC50” value in data set [1] is 2.
For `C=C(C)[C@@H]1CC[C@]2(C(=O)N3CCN(C(=O)CC(C)(C)C(=O)O)CC3)CC[C@]3(C)[C@H](CC[C@@H]4[C@@]5(C)CC[C@H](ON6CCN(C(=O)CC(C)(C)C(=O)O)CC6)C(C)(C)[C@@H]5CC[C@]43C)[C@@H]12`, the IC50 in data set [2] (read-out: IC50) was 14 nM; in data set [2] (read-out: pIC50 (converted)) it was 14.1 nM. In addition, in the data set with MT4, the 50% cytotoxic concentration (CC50) is above 2000 nM.
Take `C=C(C)[C@@H]1CC[C@]2(C(=O)N3CCNCC3)CC[C@]3(C)[C@H](CC[C@@H]4[C@@]5(C)CC[C@H](Oc6ccc(O)c(O)c6)C(C)(C)[C@@H]5CC[C@]43C)[C@@H]12`: the IC50 in data set [2] (read-out: IC50) and in data set [2] (read-out: pIC50 (converted)) was 490 nM in each case. The cytotoxic concentration (CC50) in the data set on MT4 is above 2000 nM.

What is called CC50 is the concentration giving 50% cytotoxicity.
